Consider 5 molecules from paper PMC11701428 (RSC Advances, 2025).

For test [1], the system named is HepG2 cells. Briefly: MTT cytotoxicity assay against HepG2 cells. Format: cell-based. As to conditions: read-out: IC50 ± SD HepG2, mean ± SD of three independent trials. An outline of the steps:
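HepG2 cells (NCI Cairo) grown in RPMI-1640 with L-glutamine, 10% FBS and 1% penicillin–streptomycin at 37 °C, 5% CO2. Plated in triplicate at 5 × 10^4 cells; next day treated at 0.01, 0.1, 1, 10 and 100 μM. Viability measured by MTT relative to control, IC50 computed. Mean ± SD of three independent trials.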
Background: Formazan colour is commonly taken as a measure of viable cells.

Test [2] has as its system HepG2 cells. Briefly: Annexin V/PI staining flow cytometry. The test is classed as cell-based. The following applies: HepG2, treated at IC50 for 48 h. (A flow cytometer gives signals particle by particle.)
Test [3] has as its target PARP-1 (Homo sapiens, UniProt P09874). Briefly: PARP-1 enzyme inhibition. As to conditions: for percentage of inhibition of PARP-1: concentration not given. Format: biochemical.
In test [4] the test system is apoptosis-related genes (P53, Bax, caspases 3, 8, 9, BCL-2) in HepG2 cells. Briefly: RT-PCR gene expression of apoptosis-related genes in HepG2 cells. The following applies: HepG2, IC50, 48 h, normalized to β-actin. Format: cell-based.
Test [5] relates to HepG2 cells. Briefly: Cell cycle analysis by flow cytometry in HepG2 cells. The test is classed as cell-based. As to conditions: HepG2, treated at IC50 for 48 h. A digest of the protocol:
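Flow cytometric cell-phase distribution of HepG2 cells. Cells were left untreated or given test compound at its IC50 for 48 h. Data are mean ± SD of three independent runs.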

The target in test [6] is EGFR (Homo sapiens, UniProt P00533). Briefly: EGFR-TK enzyme inhibition. Format: biochemical. As to conditions: for percentage of inhibition of EGFR: concentration not given.
EGFR, sequence (P00533 25-1210): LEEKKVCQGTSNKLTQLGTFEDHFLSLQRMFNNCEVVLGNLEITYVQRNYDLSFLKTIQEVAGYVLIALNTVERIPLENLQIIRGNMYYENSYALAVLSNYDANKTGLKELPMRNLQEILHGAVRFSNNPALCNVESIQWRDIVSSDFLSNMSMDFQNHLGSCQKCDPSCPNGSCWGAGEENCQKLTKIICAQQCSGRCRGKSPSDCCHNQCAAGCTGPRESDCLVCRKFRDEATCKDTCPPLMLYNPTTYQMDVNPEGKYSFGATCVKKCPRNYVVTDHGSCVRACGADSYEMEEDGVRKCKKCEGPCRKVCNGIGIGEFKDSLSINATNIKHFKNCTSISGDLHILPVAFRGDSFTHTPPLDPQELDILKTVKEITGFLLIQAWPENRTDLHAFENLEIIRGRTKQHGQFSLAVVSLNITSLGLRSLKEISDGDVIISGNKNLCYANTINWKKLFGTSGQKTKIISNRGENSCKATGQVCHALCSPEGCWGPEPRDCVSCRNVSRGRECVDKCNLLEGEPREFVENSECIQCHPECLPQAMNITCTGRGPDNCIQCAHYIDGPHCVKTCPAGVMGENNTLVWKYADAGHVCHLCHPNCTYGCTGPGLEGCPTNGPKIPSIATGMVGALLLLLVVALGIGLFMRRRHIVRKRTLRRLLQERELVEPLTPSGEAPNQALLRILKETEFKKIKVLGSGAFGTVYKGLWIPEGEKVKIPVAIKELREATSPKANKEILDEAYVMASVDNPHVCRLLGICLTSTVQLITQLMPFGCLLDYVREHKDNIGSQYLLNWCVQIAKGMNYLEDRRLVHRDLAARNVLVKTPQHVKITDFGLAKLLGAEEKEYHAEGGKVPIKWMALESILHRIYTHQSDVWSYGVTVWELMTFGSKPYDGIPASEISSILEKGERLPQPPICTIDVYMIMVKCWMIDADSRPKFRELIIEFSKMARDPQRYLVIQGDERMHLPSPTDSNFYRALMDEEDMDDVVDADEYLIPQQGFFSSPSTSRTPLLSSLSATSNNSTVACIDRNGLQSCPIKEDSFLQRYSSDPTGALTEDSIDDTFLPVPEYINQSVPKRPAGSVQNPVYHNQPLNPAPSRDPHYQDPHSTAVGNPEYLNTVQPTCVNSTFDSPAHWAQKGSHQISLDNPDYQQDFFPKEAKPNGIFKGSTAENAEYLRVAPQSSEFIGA

PARP-1, sequence (P09874 whole entry): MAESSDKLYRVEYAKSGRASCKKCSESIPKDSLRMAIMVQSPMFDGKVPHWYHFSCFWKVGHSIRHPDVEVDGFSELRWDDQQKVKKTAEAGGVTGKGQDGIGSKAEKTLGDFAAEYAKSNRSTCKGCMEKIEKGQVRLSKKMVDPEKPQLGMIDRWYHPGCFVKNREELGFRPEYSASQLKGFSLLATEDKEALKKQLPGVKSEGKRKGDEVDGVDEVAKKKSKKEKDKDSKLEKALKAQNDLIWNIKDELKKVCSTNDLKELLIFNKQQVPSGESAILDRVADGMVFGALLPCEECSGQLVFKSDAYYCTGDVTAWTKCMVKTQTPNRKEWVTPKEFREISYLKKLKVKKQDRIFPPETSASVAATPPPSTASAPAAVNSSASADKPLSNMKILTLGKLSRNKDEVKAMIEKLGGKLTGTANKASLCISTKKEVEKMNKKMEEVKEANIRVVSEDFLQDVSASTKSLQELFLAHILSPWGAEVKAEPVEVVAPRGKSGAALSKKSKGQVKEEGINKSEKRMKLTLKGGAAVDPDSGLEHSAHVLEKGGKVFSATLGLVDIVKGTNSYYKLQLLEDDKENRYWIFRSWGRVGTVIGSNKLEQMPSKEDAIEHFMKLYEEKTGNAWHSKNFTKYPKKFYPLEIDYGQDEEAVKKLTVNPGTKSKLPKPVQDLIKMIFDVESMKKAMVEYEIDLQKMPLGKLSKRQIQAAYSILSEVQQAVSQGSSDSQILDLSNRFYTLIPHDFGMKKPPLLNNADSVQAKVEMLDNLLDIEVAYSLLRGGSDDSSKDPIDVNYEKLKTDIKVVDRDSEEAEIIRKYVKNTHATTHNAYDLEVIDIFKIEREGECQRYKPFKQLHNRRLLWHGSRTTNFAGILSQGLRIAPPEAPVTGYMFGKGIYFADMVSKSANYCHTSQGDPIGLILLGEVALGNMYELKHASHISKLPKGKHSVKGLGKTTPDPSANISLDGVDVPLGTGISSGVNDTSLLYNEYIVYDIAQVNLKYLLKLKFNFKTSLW

As for `Cc1c(C(=O)/C=C/c2cc3ccccc3s2)nnn1-c1c(Cl)cc(Cl)cc1Cl` [1b, (E)-3-(Benzo[b]thiophen-2-yl)-1-(5-methyl-1-(2,4,6-trichlorophenyl)-1H-1,2,3-triazol-4-yl)prop-2-en-1-one], the half-maximal inhibitory concentration (IC50) – broadly, the concentration needed to halve the response being measured – in test [1] stood at 8500 ± 400 nM.
On to `Cc1c(C(=O)[C@H]2[C@H](c3cc4ccccc4o3)C3CCCN3[C@]23C(=O)Nc2cc(Cl)ccc23)nnn1-c1c(Cl)cc(Cl)cc1Cl` (stereo partly drawn) [4a, (1′S,2′S,3R)-1′-(Benzofuran-2-yl)-6-chloro-2′-(5-methyl-1-(2,4,6-trichlorophenyl)-1H-1,2,3-triazole-4-carbonyl)-1′,2′,5′,6′,7′,7a′-hexahydrospiro[indoline-3,3′-pyrrolizin]-2-one], for which, in test [2], the “early apoptosis cell population” value amounted to 12.1%, the “induction of apoptosis versus untreated control” value turned out to be 6.62 fold and the “late apoptosis cell population” value is given as 0.95%. Besides, the cells in necrosis in test [2] (untreated 0.61%) is 0.58%. Besides, the “cell population in total apoptosis” value in test [2] (untreated 1.97%) was 13.05%. For the same molecule, in test [3], half-maximal inhibition (IC50) required 2.01 ± 0.1 nM and the “percentage of inhibition of PARP-1” value turned out to be 95.2%. In test [4] (2^−ΔΔCT), the “Bax gene expression fold change” value was determined as 4.6 fold, the “P53 gene expression fold change” value was determined as 9.3 fold, the “caspase 3 gene expression fold change” value is listed as 5.6 fold and the “caspase 8 gene expression fold change” value worked out at 3.5 fold. The “caspase 9 gene expression fold change” value in test [4] (2^−ΔΔCT) is 8.6 fold. Also, in test [4] (anti-apoptotic gene, decreased), the “BCL-2 gene expression (fold, decrease)” value amounted to 0.37 fold. In test [5] (control 30%), the “cell population in S-phase” value was 33%. Besides, the “cell population in G2/M-phase” value in test [5] (control 34%) stood at 42%. In test [6], the IC50 was determined as 74.6 ± 1.8 nM and the “percentage of inhibition of EGFR” value stood at 94.1%.
With `Cc1c(C(=O)[C@H]2[C@H](c3cc4ccccc4s3)C3CCCN3[C@]23C(=O)Nc2cc(Cl)ccc23)nnn1-c1c(Cl)cc(Cl)cc1Cl` (stereo partly drawn) [4b, (1′S,2′S,3R)-1′-(Benzo[b]thiophen-2-yl)-6-chloro-2′-(5-methyl-1-(2,4,6-trichlorophenyl)-1H-1,2,3-triazole-4-carbonyl)-1′,2′,5′,6′,7′,7a′-hexahydrospiro[indoline-3,3′-pyrrolizin]-2-one], in test [3], half-maximal inhibition (IC50) required 3.6 ± 0.3 nM and the “percentage of inhibition of PARP-1” value is 81.2%. In test [6], it took 85.3 ± 2.9 nM to reach half-maximal inhibition (IC50) and the “percentage of inhibition of EGFR” value was 90.1%.
For `Cc1c(C(=O)[C@H]2[C@H](c3cc4ccccc4s3)C3CCCN3[C@]23C(=O)Nc2ccc(F)cc23)nnn1-c1c(Cl)cc(Cl)cc1Cl` (stereo partly drawn) [4f, (1′S,2′S,3R)-1′-(Benzo[b]thiophen-2-yl)-5-fluoro-2′-(5-methyl-1-(2,4,6-trichlorophenyl)-1H-1,2,3-triazole-4-carbonyl)-1′,2′,5′,6′,7′,7a′-hexahydrospiro[indoline-3,3′-pyrrolizin]-2-one], in that order: 18.4 ± 1 nM, 86.6%, 116 ± 3.1 nM and 84.3%.
On to `Cc1c(C(=O)[C@H]2[C@H](c3cc4ccccc4o3)C3CCCN3[C@]23C(=O)Nc2ccc(F)cc23)nnn1-c1c(Cl)cc(Cl)cc1Cl` (stereo partly drawn) [4g, (1′S,2′S,3R)-1′-(Benzofuran-2-yl)-5-fluoro-2′-(5-methyl-1-(2,4,6-trichlorophenyl)-1H-1,2,3-triazole-4-carbonyl)-1′,2′,5′,6′,7′,7a′-hexahydrospiro[indoline-3,3′-pyrrolizin]-2-one], for which the IC50 in test [1] turned out to be 8900 ± 300 nM.
